Measured values taken from ChEMBL document CHEMBL4433203, “Design, synthesis, and evaluation of isoflavone analogs as multifunctional agents for the treatment of Alzheimer's disease” (Eur J Med Chem, 2019).

How the values were obtained:
[1] = Cmax in ICR mouse at 30 mg/kg, po measured upto 48 hrs by LCMS/MS method; assay type: ADME, organism-based; design: dose 30 mg/kg, route oral; details: in vivo
[2] = Acute toxicity ICR mouse assessed as mortality at 0 to 1000 mg/kg, po measured up to 14 days; assay type: organism-based; details: in vivo, 336 h
Method in brief: (§1)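 Male ICR mice (22 days, 20–22 g), n = 5 per group, chow and water ad libitum, 12 h light/dark cycle. Single oral dose of 0, 100, 200, 500 or 1000 mg/kg in 0.5% CMC-Na. Observed continuously for the first 4 h, intermittently over the next 24 h, then occasionally to 14 days. Euthanized on day 14.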

[3] = Antioxidant activity assessed as AAPH radical scavenging activity preincubated for 15 mins with fluorescein before AAPH addition and recorded every 2 mins for 160 mins by ORAC-FL assay; assay type: functional
Method in brief: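 ORAC-FL assay in 75 mM PBS, pH 7.4. Compound was preincubated with fluorescein (20 nM final) for 15 min at 37 °C, then AAPH (18 mM final) was added. Fluorescence (ex 460/em 520 nm) was read every 2 min for 160 min. Net area under the decay curve, blank-normalized, is expressed as µM Trolox equivalents per µM compound. Duplicates, ≥3 independent assays.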

[4] = AUC (0 to infinity) in ICR mouse at 30 mg/kg, po measured upto 48 hrs by LCMS/MS method; assay type: ADME, organism-based; design: dose 30 mg/kg, time infinity, route oral; details: in vivo
[5] = system: Mus musculus; assay: Antialzheimer activity in ICR mouse model of scopolamine-induced cognitive deficit assessed as prolongation of scopolamine-induced latency at 10 to 30 mg/kg, po treated for 1 hr followed by scopolamine challenge for 30 mins by step-down passive avoidance test; assay type: functional, organism-based
Method in brief: (§2)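 ICR mice, six weeks old, 18-22 g, either sex, n = 15/group. […] Step-down test used foot shock of 20 V, 0.5 mA, 2 s, with a training trial and a test 24 h later. Read-outs were latency to first step-down and number of shocks in 5 min. Mean ± SEM.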

[6] = Cytotoxicity in human SH-SY5Y cells assessed as reduction in cell viability after 72 hrs incubation by MTT assay; details: SH-SY5Y cells
[7] = Log BB, ratio of Cmax in brain to blood in ICR mouse at 30 mg/kg, po measured upto 48 hrs by LCMS/MS method; assay type: ADME, organism-based; details: read-out: logBB (converted)
[8] = Acute toxicity ICR mouse assessed as effect on eating behavior at 0 to 1000 mg/kg, po measured up to 14 days; assay type: organism-based; details: in vivo, 336 h; method in brief: as §1
[9] = system: AChE; assay: Selectivity index, ratio of CC50 for human SH-SY5Y cells to IC50 for inhibition of mouse brain AChE
[10] = system: BV-2; assay: Cytotoxicity activity in mouse BV2 cells assessed as reduction in cell viability up to 100 uM measured after 72 hrs incubation by MTT assay; assay type: cell-based; details: bv-2, 72 h
[11] = Acute toxicity ICR mouse assessed as induction of macroscopic abnormalities in kidney at 0 to 1000 mg/kg, po measured after 14 da; assay type: organism-based; details: in vivo; method in brief: as §1
[12] = Acute toxicity ICR mouse assessed as induction of abnormal behavior at 0 to 1000 mg/kg, po measured up to 14 days; assay type: organism-based; details: in vivo, 336 h; method in brief: as §1
[13] = Half life in ICR mouse at 30 mg/kg, po measured upto 48 hrs by LCMS/MS method; assay type: ADME, organism-based; details: in vivo
[14] = system: Mus musculus; assay: Antialzheimer activity in ICR mouse model of scopolamine-induced cognitive deficit assessed as scopolamine-induced latency time at 10 to 30 mg/kg, po treated for 1 hr followed by scopolamine challenge for 30 mins by step-down passive avoidance test (reference value: 5 secs); assay type: functional; method in brief: as §2
[15] = biological target: Histamine H3 receptor (Homo sapiens, UniProt Q9Y5N1); assay: Inhibition of human H3R expressed in methylhistamine-induced human H3-bla U2OS cells at 10 uM incubated for 30 mins by beta-lactamase complementation technology relative to control; assay type: cell-based
Histamine H3 receptor, sequence (Q9Y5N1 whole entry): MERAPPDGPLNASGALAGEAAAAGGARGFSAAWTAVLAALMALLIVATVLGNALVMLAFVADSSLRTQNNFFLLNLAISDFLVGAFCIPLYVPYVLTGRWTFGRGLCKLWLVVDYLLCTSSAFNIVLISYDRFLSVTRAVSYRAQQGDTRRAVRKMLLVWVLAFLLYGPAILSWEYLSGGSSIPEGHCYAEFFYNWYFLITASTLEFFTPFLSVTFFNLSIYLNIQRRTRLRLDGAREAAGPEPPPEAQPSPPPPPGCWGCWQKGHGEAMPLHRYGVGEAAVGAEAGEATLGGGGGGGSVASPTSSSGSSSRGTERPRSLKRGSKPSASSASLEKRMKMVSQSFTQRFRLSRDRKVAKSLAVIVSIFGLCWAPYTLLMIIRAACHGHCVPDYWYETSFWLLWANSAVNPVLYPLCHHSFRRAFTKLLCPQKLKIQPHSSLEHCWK

[16] = Cmax in ICR mouse brain at 30 mg/kg, po measured after 40 mins by LCMS/MS method; assay type: ADME, organism-based; design: dose 30 mg/kg, route oral
Method in brief: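 ICR mice got a single oral dose of 30 mg/kg. At 40 min they were sacrificed and plasma and brain collected. Compound in both was quantified by LC-MS/MS. Log BB is the log of the brain-to-blood concentration ratio. Methods state n = 5, table footnote n = 6. Mean ± SEM.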

[17] = system: Mus musculus; assay: Antialzheimer activity in ICR mouse model of scopolamine-induced cognitive deficit assessed as reduction scopolamine-induced error times at 10 to 30 mg/kg, po treated for 1 hr followed by scopolamine challenge for 30 mins by step-down passive avoidance test; assay type: functional, organism-based; method in brief: as §2
[18] = system: BuChE; assay: Selectivity index, ratio of CC50 for human SH-SY5Y cells IC50 for mouse plasma BuChE; assay type: toxicity
Method in brief: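 SI is CC50 in SH-SY5Y divided by BuChE IC50. […] For IC50, mouse plasma BuChE was preincubated 30 min at 37 °C with DTNB and compound in 0.05 M PBS pH 8.0. Butyrylthiocholine iodide was added and A412 read; IC50 taken from log concentration–inhibition curves.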

[19] = Acute toxicity ICR mouse assessed as induction of macroscopic abnormalities in liver at 0 to 1000 mg/kg, po measured after 14 da; assay type: organism-based; details: in vivo; method in brief: as §1
[20] = biological target: T1, Acetylcholinesterase (Mus musculus) (UniProt P21836); details: at 10 µM;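 further: enzyme taken from mouse brain, acetylthiocholine iodide as the substrate, read after 30 min with the Ellman method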
T1 sequence (whole entry): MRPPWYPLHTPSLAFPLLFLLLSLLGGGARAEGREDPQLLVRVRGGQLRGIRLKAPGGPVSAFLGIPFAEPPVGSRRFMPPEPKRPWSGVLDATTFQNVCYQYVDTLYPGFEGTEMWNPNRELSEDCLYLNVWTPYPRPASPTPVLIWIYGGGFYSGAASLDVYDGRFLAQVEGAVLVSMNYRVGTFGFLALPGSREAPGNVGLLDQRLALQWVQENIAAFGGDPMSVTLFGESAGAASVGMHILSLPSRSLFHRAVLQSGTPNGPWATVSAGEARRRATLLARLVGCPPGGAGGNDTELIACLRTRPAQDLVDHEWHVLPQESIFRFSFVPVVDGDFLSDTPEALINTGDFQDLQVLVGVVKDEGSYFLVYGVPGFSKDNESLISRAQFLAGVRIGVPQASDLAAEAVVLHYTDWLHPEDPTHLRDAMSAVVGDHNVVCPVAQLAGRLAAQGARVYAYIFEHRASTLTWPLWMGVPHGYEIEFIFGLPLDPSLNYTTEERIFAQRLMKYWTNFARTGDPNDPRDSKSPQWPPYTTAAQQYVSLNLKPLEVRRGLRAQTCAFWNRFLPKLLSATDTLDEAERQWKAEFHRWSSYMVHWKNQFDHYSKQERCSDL

[21] = Acute toxicity ICR mouse assessed as effect on body weight change at 0 to 1000 mg/kg, po measured up to 14 days; assay type: organism-based; details: in vivo, 336 h; method in brief: as §1
[22] = system: Mus musculus; assay: Effect on latency time in ICR mouse model of scopolamine-induced cognitive deficit during training stage at 10 to 30 mg/kg, po treated for 1 hr followed by scopolamine challenge for 30 mins by step-down passive avoidance test; assay type: ADME, organism-based; details: in vivo; method in brief: as §2
[23] = Acute toxicity ICR mouse assessed as effect on drinking behavior at 0 to 1000 mg/kg, po measured up to 14 days; assay type: organism-based; details: in vivo, 336 h; method in brief: as §1

## CCN(C)CCCCOc1ccc2c(=O)c(-c3ccc(OCCN4CCCCC4)cc3)coc2c1
[1]
  Cmax: 52 ng/mL
[2]
  Activity: Non-Toxic
[3]
  Activity: 0.01 equiv/µM
[4]
  AUC(0-inf): 352 ng·h/mL
[5]
  Activity: Dose-dependent effect
[6]
  CC50 at 72 h: > 100 µM
[7]
  Kp at 48 h: 17.4
[8]
  Activity: Non-Toxic
[9]
  selectivity ratio: > 1230
[10]
  Activity: Non-Toxic
[11]
  Activity: Non-Toxic
[12]
  Activity: Non-Toxic
[13]
  half-life: 13.9 h
[14]
  Time: 53 s
[15]
  inhibition: 75.2%
[16]
  Cmax: 762 ng/mL
[17]
  Activity: Dose-dependent effect
[18]
  selectivity ratio: > 34.6
[19]
  Activity: Non-Toxic
[20]
  inhibition: 92.8%
[21]
  Activity: Non-Toxic
[22]
  Activity: Non-Toxic
[23]
  Activity: Non-Toxic
